PubChem BioAssay AID2465 (Broad Institute, 2010)
Where “and” joins values, the source holds several entries; their conditions need not be identical. Equal entries are not always repeated. The campaign covered roughly 24,000 compounds. Fewer than 10 were called active. Rule as the data show it: active = caspase activation above about 5.9%; inconclusive = no clear call, values can overlap the other calls; inactive = below about 2.2%. Not all results are given here.

assay: A1 inhibitors via caspase activation, primary screen, cell-based, luminescence, HTS, two replicates (AID 2465); conditions: MEF A1-2A-BIM cells, caspase-Glo luminescence, 3 h; stronger effect = higher value; percent of clofoctol response, DMSO zero; concentration not given here
Outline: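 Test system – A1-2A-BIM-expressing MEF cells · Input – 2500 cells/well · Medium – RPMI-1640 growth medium with 10% FBS · Compound dosing – 50 nL pinned compound · Timing – 3 h compound exposure at 37 °C · Technique – Caspase-Glo luminescence (DEVD substrate) · Evaluation – Caspase-3/7 activity from luminescence increase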

Caspase activation, inactive:
COc1ccc(S(=O)(=O)Nc2ccc3c(c2)C(=O)N([C@@H](C)CO)C[C@H](C)[C@H](CN(C)S(=O)(=O)c2c(C)noc2C)OCCCC[C@@H](C)O3)cc1 0.0111%, C[C@@H]1CCCCO[C@@H](CN(C)C(=O)NC2CCCCC2)[C@H](C)CN([C@H](C)CO)C(=O)c2cc(NC(=O)c3ccccc3)ccc2O1 0.223%, C[C@H]1CN([C@@H](C)CO)C(=O)c2cccc(NS(=O)(=O)c3ccc(Cl)cc3)c2O[C@@H]1CN(C)Cc1ccc(Oc2ccccc2)cc1 1%, C[C@H](CO)N1C[C@H](C)[C@H](CN(C)Cc2ccc(C(=O)O)cc2)Oc2ccc(NS(=O)(=O)c3cn(C)cn3)cc2CC1=O -0.00308%, C[C@@H]1CN([C@H](C)CO)C(=O)Cc2cc(NC(=O)c3ccncc3)ccc2O[C@H]1CN(C)S(=O)(=O)c1cccs1 0.361%, COc1ccc(CN(C)C[C@@H]2OCCCC[C@@H](C)Oc3ccc(NS(=O)(=O)c4ccc(C)cc4)cc3C(=O)N([C@@H](C)CO)C[C@H]2C)cc1 0.1%, Cc1noc(C)c1S(=O)(=O)Nc1ccc2c(c1)C(=O)N([C@H](C)CO)C[C@H](C)[C@H](CN(C)C(=O)NC1CCCCC1)OCCCC[C@H](C)O2 -1.41%, O=C(N/N=C/[C@H](O)[C@@H](O)[C@H](O)[C@H](O)CO)c1ccccc1O -0.678%, C[C@H]1CCCCO[C@H](CN(C)C(=O)Nc2ccc3c(c2)OCO3)[C@@H](C)CN([C@@H](C)CO)C(=O)c2cc(NC(=O)Nc3ccccc3)ccc2O1 0.0515%, C[C@H]1CN([C@@H](C)CO)C(=O)c2cccc(NC(=O)Nc3ccccc3)c2O[C@@H]1CN(C)C(=O)Nc1cccc2ccccc12 -0.864%, [N-]=[N+]=NC[C@H](Cc1ccccc1)NC(=O)Nc1ccccc1 -3.77% and 0.143%, COc1ccc(S(=O)(=O)Nc2ccc3c(c2)C(=O)N([C@H](C)CO)C[C@H](C)[C@@H](CN(C)Cc2ccccc2)OCCCC[C@@H](C)O3)cc1 0.258%, Cc1cccc(S(=O)(=O)N(C)C[C@H]2OCc3cnnn3CCCC(=O)N([C@@H](C)CO)C[C@H]2C)c1 -0.906%, COc1ccc(S(=O)(=O)Nc2ccc3c(c2)C(=O)N([C@@H](C)CO)C[C@@H](C)[C@H](CN(C)C(=O)Nc2ccc(C(F)(F)F)cc2)OCCCC[C@@H](C)O3)cc1 -0.653%, C[C@@H]1CCCCO[C@@H](CN(C)S(=O)(=O)c2ccccc2)[C@H](C)CN([C@H](C)CO)C(=O)c2cc(NC(=O)Nc3ccc4c(c3)OCO4)ccc2O1 -1.23%, C[C@H]1CN([C@@H](C)CO)C(=O)c2cc(N(C)C)ccc2O[C@@H]1CN(C)S(=O)(=O)c1ccc(Cl)cc1 -0.761%, C[C@H]1CCCCO[C@@H](CN(C)S(=O)(=O)c2ccc(Cl)cc2)[C@@H](C)CN([C@@H](C)CO)C(=O)c2cc(NS(=O)(=O)c3cn(C)cn3)ccc2O1 -0.712%, C[C@@H]1CN([C@H](C)CO)C(=O)c2cc(NS(=O)(=O)c3ccc(F)cc3)ccc2O[C@@H]1CN(C)S(C)(=O)=O -0.125%, COc1ccc(S(=O)(=O)N(C)C[C@@H]2OCCCC[C@@H](C)Oc3ccc(NC(=O)CCCN(C)C)cc3C(=O)N([C@@H](C)CO)C[C@@H]2C)cc1 0.265%, COc1ccc(S(=O)(=O)Nc2ccc3c(c2)C(=O)N([C@H](C)CO)C[C@@H](C)[C@H](CN(C)S(=O)(=O)c2ccc(Cl)cc2)OCCCC[C@@H](C)O3)cc1 -1.08%, C[C@@H]1CCCCO[C@@H](CN(C)Cc2ccc(C(F)(F)F)cc2)[C@H](C)CN([C@H](C)CO)C(=O)c2cc(NS(=O)(=O)c3ccc(F)cc3)ccc2O1 -0.24%, COc1ccc(NC(=O)Nc2ccc3c(c2)C(=O)N([C@H](C)CO)C[C@H](C)[C@@H](CN(C)Cc2ccccc2)OCCCC[C@H](C)O3)cc1 0.0689%, C[C@@H]1CCCCO[C@H](CN(C)C(=O)Nc2cccc3ccccc23)[C@@H](C)CN([C@@H](C)CO)C(=O)c2cc(NC(=O)Nc3ccc(F)cc3)ccc2O1 0.273%, Cc1noc(C)c1NC(=O)N(C)C[C@@H]1Oc2c(NC(=O)CCCCCC(=O)Nc3ccccc3N)cccc2C(=O)N([C@H](C)CO)C[C@@H]1C 1.76%, C[C@H](CO)N1C[C@H](C)[C@H](CN(C)Cc2ccccc2)OCCCC[C@H](C)Oc2ccc(NC(=O)Cc3ccccc3)cc2C1=O -0.193%, C[C@@H]1CN([C@@H](C)CO)C(=O)c2cccc(NC(=O)CCCCCC(=O)Nc3ccccc3N)c2O[C@H]1CN(C)C(=O)Nc1ccccc1 0.335%, Cc1noc(C)c1S(=O)(=O)N(C)C[C@H]1OCCCC[C@H](C)Oc2ccc(NC(=O)c3ccccc3)cc2C(=O)N([C@@H](C)CO)C[C@H]1C -0.984%, C[C@@H]1CN([C@H](C)CO)C(=O)c2cc(NC(=O)CCCN(C)C)ccc2O[C@H]1CN(C)S(=O)(=O)c1ccc(Cl)cc1 -1.33%, C[C@@H]1CCCCO[C@H](CN(C)C(=O)CCCN(C)C)[C@H](C)CN([C@@H](C)CO)C(=O)c2cc(NS(=O)(=O)c3ccc(Cl)cc3)ccc2O1 0.532%, COc1ccc(NC(=O)Nc2ccc3c(c2)CC(=O)N([C@@H](C)CO)C[C@@H](C)[C@H](CN(C)C(=O)NC2CCCCC2)O3)cc1 -1.36%, COc1ccc(S(=O)(=O)N(C)C[C@H]2Oc3c(NS(=O)(=O)c4ccc(F)cc4)cccc3C(=O)N([C@H](C)CO)C[C@H]2C)cc1 -0.361%, COC(=O)CCCCCCC(=O)N/N=C/c1ccc(I)cc1 0.387%, C[C@@H]1CN([C@H](C)CO)C(=O)c2cc(NC(=O)Nc3ccc(C(F)(F)F)cc3)ccc2O[C@@H](C)CCCCO[C@@H]1CN(C)Cc1ccc(C(F)(F)F)cc1 0.82%, C[C@@H]1CN([C@@H](C)CO)C(=O)c2cc(NC(=O)CCCCCC(=O)Nc3ccccc3N)ccc2O[C@@H](C)CCCCO[C@@H]1CN(C)CC1CCCCC1 0.522%, C[C@@H]1CCCCO[C@@H](CN(C)C(=O)C2CCCCC2)[C@H](C)CN([C@H](C)CO)C(=O)c2cc(NC(=O)Cc3ccccc3)ccc2O1 3.18%, C[C@@H]1CCCCO[C@@H](CN(C)S(=O)(=O)c2cccs2)[C@H](C)CN([C@H](C)CO)C(=O)c2cc(NC(=O)CCCN(C)C)ccc2O1 0.621%, Cc1ccc(S(=O)(=O)N(C)C[C@@H]2Oc3ccc(NC(=O)NC4CCCCC4)cc3C(=O)N([C@@H](C)CO)C[C@H]2C)cc1 -0.781%, C[C@H](CO)N1C[C@H](C)[C@H](CN(C)C(=O)Nc2ccccc2)Oc2c(NC(=O)Nc3ccc(C(F)(F)F)cc3)cccc2C1=O -0.159%, C[C@@H]1CCCCO[C@@H](CN(C)Cc2ccc(Cl)c(Cl)c2)[C@H](C)CN([C@@H](C)CO)C(=O)c2cc(NS(C)(=O)=O)ccc2O1 -0.491%, Cc1ccc(S(=O)(=O)Nc2ccc3c(c2)C(=O)N([C@@H](C)CO)C[C@@H](C)[C@H](CN(C)Cc2ccc4c(c2)OCO4)OCCCC[C@@H](C)O3)cc1 0.694%, C[C@H](CO)N1C[C@H](C)[C@@H](CN(C)C(=O)Nc2ccc(F)cc2)OCCCC[C@H](C)Oc2ccc(NC(=O)c3ccncc3)cc2C1=O 0.454%, CC(C)NC(=O)Nc1ccc2c(c1)C(=O)N([C@H](C)CO)C[C@@H](C)[C@@H](CN(C)Cc1ccncc1)O2 1.1%, C[C@@H]1CN([C@@H](C)CO)C(=O)c2cccc(NS(=O)(=O)c3ccccc3)c2O[C@@H]1CN(C)S(=O)(=O)c1ccc(F)cc1 0.0248%, COc1ccc(S(=O)(=O)Nc2ccc3c(c2)C(=O)N([C@@H](C)CO)C[C@@H](C)[C@H](CN(C)Cc2ccc(C(F)(F)F)cc2)OCCCC[C@@H](C)O3)cc1 -1.2%, C[C@H]1CN([C@@H](C)CO)C(=O)Cc2cc(NS(=O)(=O)c3ccccc3)ccc2O[C@@H]1CN(C)Cc1ccc(C(=O)Nc2ccccc2N)cc1 1.17%, Cc1noc(C)c1NC(=O)N(C)C[C@@H]1OCCCC[C@@H](C)Oc2ccc(NC(=O)C3CCCCC3)cc2C(=O)N([C@@H](C)CO)C[C@H]1C -0.914%, C[C@H]1CN([C@@H](C)CO)C(=O)Cc2cc(NC(=O)C3CCCCC3)ccc2O[C@H]1CN(C)C(=O)Nc1ccc(C(F)(F)F)cc1 0.751%, C[C@@H]1CCCCO[C@H](CN(C)Cc2ccc3c(c2)OCO3)[C@H](C)CN([C@@H](C)CO)C(=O)c2cc(NS(=O)(=O)c3cn(C)cn3)ccc2O1 -0.23%, Cc1ccc(S(=O)(=O)Nc2ccc3c(c2)C(=O)N([C@H](C)CO)C[C@@H](C)[C@H](CN(C)C(=O)Nc2ccc(C(F)(F)F)cc2)OCCCC[C@H](C)O3)cc1 -0.505%, COc1ccc(CN(C)C[C@@H]2Oc3ccc(NS(=O)(=O)c4ccc(F)cc4)cc3C(=O)N([C@@H](C)CO)C[C@@H]2C)cc1 -0.363%, C[C@H]1CN([C@@H](C)CO)C(=O)c2cccc(NS(=O)(=O)c3ccc(Cl)cc3)c2O[C@H]1CN(C)S(=O)(=O)c1ccc(Cl)cc1 -1.18%
